Screening data: PubChem BioAssay, several laboratories
Ecoli WT expand: E. coli BW25113 growth inhibition, expanded screen | growth inhibition, % at 100 µM | actives 0.15% (n = 98,000) | OD600 absorbance;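 active = growth inhibition above about 50% at one test dose, limit read from the data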;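 also: growth measured after 20 h incubation at 37 °C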
WNV protease inh: WNV NS2B-NS3 proteinase inhibition | z-score (concentration not given with the values) | WNV NS2B-NS3 protease, fluorogenic substrate Ex360/Em465; hits give low values | P06935 | actives 0.18% (n = 65,000); in the data active = z-score below about -3
BAP1 block: human BAP1 deubiquitinase inhibition. AID 436. recombinant BAP1, Ub-AMC hydrolysis fluorescence kinetic; hits give low values. calls only at 20 µM. actives 0.48% (n = 72,000);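 active = activity remaining at or below 50% of control, provided the compound also passes the data quality filters; inactive = the rest, including low values that fail the filters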;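 also: 100% = DMSO wells rate and 0% = substrate alone blank rate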
Ecoli tolC: blocks growth of E. coli BW25113 tolC mutant; OD615; growth inhibition, % at 10 µM (by protocol); actives 2.2% (n = 65,000);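 active = growth inhibition at or above a cutoff equal to the mean over every tested compound plus 3 SD, cut at about 60% in these data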;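 also: growth measured after 20 h incubation at 37 °C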
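Test system: E. coli BW25113 ΔtolC::kan bacteria | Medium: Kanamycin-containing LB broth (50 µg/mL) | Dosing: One dose of 10 µM final | Times: 20 h incubation with compound, 37 °C | Detection: Optical density read at 615 nm | Read-out basis: Percent growth inhibition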
TNAP act DEA: human TNAP activation, intermediate phosphate acceptor; P05186; purified TNAP, CDP-star luminescence, 100 mM DEA, 30 min; hits give high values; scale: 0 levamisole-inhibited, 1 vehicle-only enzyme; activation factor at 20 µM; 64,000 tested, under 10 active; AID 813;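 active = activation factor of at least 2 at 20 µM, relative to controls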
Target sequence (P05186 whole entry, looked up): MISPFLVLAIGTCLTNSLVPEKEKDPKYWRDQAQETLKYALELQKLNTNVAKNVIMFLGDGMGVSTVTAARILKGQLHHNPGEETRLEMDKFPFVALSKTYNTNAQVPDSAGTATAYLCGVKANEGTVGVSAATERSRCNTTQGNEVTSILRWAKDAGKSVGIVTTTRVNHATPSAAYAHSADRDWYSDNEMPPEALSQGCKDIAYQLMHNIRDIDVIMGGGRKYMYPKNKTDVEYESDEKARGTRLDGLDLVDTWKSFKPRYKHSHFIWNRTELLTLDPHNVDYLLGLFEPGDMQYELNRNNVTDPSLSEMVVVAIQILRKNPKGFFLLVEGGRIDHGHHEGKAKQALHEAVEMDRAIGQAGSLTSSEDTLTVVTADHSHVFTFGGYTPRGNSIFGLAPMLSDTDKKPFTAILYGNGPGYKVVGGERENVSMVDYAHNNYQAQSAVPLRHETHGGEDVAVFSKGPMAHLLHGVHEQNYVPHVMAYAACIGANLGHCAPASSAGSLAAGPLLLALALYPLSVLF
BAP1 inh conf: BAP1 (human) enzyme inhibition, confirmed; shares compounds with BAP1 block; purified BAP1, Ub-ethyl ester hydrolysis, HPLC; hits give low values; % of control activity, % at 20 µM; actives 8% (n = 310); AID 753;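 active = percent of control activity at or below 60%; inconclusive = HPLC trace unusable from injection failure or solvent front hiding peaks; inactive = the rest, plus ubiquitin peak ratio over a set limit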
Starred values were filed as active, the others as inactive; i = inactive; ? = inconclusive; . = no result given; + = active, no number. Only a selection was taken, and hits are over-represented in it overall.

SMILES	Ecoli WT expand	WNV protease inh	BAP1 block	Ecoli tolC	TNAP act DEA	BAP1 inh conf
Cc1ccc(C(C(=O)NC2CCCCC2)N(Cc2ccco2)C(=O)C2COc3ccccc3O2)o1 (configuration not stated)	-4.0	.	.	.	.	.
N#CCC(Cc1ccccc1)c1ccc2c(c1)OCO2 (configuration not stated)	.	.	i	.	.	.
Cn1c(SCC(=O)Nc2ccccc2Oc2ccccc2)nc2ccccc2c1=O	.	.	i	.	.	.
N#Cc1nc(-c2ccccc2F)oc1NCCN1CCOCC1	-6.0	0.75	+	-2.5	1	86.9
CCC(=O)Nc1cc(C)c(NC(=O)C23CC4CC(CC(C4)C2)C3)cn1	1.0	-0.68	i	-7.2	0.9	.
COc1ccccc1-n1c(C)nnc1SCC(N)=O	0.0	-1.06	i	-7.8	0.9	.
COC(=O)c1cc(COc2ccc3c(c2)oc(=O)c2ccccc23)c(C)o1	-4.0	.	.	.	.	.
Cc1ccc(-c2nc3s/c(=C\c4ccco4)c(=O)n3n2)cc1	-3.0	0.11	+	9.2	0.9	55.0*
CCCCNC(=O)c1cc2c(-c3ccc(Cl)cc3)nn(C)c2s1	-6.0	-0.55	+	-2.4	0.9	95.1
COc1ccc(NC(=O)c2ccncc2)c([N+](=O)[O-])c1	.	.	i	.	.	.
COc1ccc(Cn2nnnc2C(c2ccccn2)N2CCN(c3cc(Cl)ccc3C)CC2)cc1 (configuration not stated)	-10.0	0.68	+	15.5	0.9	83.5
COc1ccc(NC(=O)CN2CCN(C3c4ccccc4-c4ccccc43)CC2)cc1	-7.0	.	.	.	.	.
CC1CCc2nc(NC(=O)c3cc(C(C)(C)C)nn3C)sc2C1 (configuration not stated)	.	-0.04	+	67.0*	0.9	122.8
COc1ccc(Br)cc1/C=c1\sc2nc(-c3ccco3)nn2c1=O	.	-3.01*	+	-11.8	1	74.7
CN1CCCN(C(=O)c2cc(=O)[nH]c3ccccc23)c2nc3ccccc3nc21	-8.0	-0.68	i	0.0	0.9	.
Cc1cc(C)nc(NCCCc2ccccc2)n1	0.0	-0.23	i	12.4	0.9	.
CCC(C)C(=O)Nc1nnc(-c2cccs2)s1 (configuration not stated)	3.0	-0.16	+	-3.6	1	91.6
COc1ccc(NC(=O)c2c(NC(=O)CNCc3ccco3)sc3c2CCC3)c(OC)c1	-10.0	-0.22	+	16.4	1	?
CCOC(=O)c1c(NC(=O)CN(CC)CC)sc2c1CCN(C(=O)OCC)C2	1.0	-0.85	i	18.0	1.1	.
CCOc1ccc(N(CC(=O)Nc2ccc(C)cc2)S(=O)(=O)c2c(C)noc2C)cc1	-7.0	-0.05	i	-13.9	0.9	.
Cc1cc2n(n1)C(c1ccco1)Nc1ccccc1-2 (configuration not stated)	3.0	-0.79	+	-2.5	1	97.7
C=CCn1c(-c2cc(OC)c(OC)c(OC)c2)n[nH]c1=S	1.0	-1.96	+	-12.3	0.9	87.0
CCOC(=O)c1sc(NC(=O)c2noc3c2CCCC3)c(C(=O)OCC)c1C	.	-0.48	+	-11.9	0.8	i
Cc1nn(-c2ccccc2)c2sc(C(=O)O)cc12	-7.0	-0.5	i	2.1	0.9	.
O=C(NCc1ccccn1)Nc1ccc2c(c1)OCO2	6.0	-0.3	+	-15.4	0.9	111.2
COc1ccccc1-c1c(C)nn2c(N3CCN(c4ccccc4OC)CC3)cc(C)nc12	-10.0	0.29	+	23.3	0.9	105.1
COc1ccccc1NC(=O)Nc1c(C)n(C)n(-c2ccccc2)c1=O	1.0	0.01	+	-9.9	1.1	124.7
